Data on 5 molecules can be found in ChEMBL document CHEMBL3272145, “Synthesis and some pharmacological properties of the 23-peptide 15-lysine-secretin-(5--27). Special role of the residue in position 15 in biological activity of the vasoactive intestinal polypeptide” (1978).

For experiment [1], the species on record is Cavia porcellus. Nature of the experiment: Apparent binding affinity to VIP receptor in guinea pig acinar cells assessed as inhibition of VIP-induced cAMP accumulation measured as concentration required to occupy 50% of receptor. The experiment is classed as cell-based. An outline of the steps:
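Dispersed acinar cells from guinea pig pancreas. Apparent affinity for the VIP-preferring receptor was calculated from the fragment's ability to inhibit the cAMP increase caused by 10^-9 M VIP. Values are means (±1 SD) from three separate experiments.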

The species named for experiment [2] is Rattus norvegicus. Nature of the experiment: Effect on exocrine pancreatic secretion in rat. The experiment is classed as functional, organism-based.
For experiment [3], the system named is Rattus norvegicus. Nature of the experiment: Induction of pancreatic secretory flow in iv dosed rat measured per 10 mins per gram wet weight of pancreas. The experiment is classed as functional.
For experiment [4], the species on record is Cavia porcellus. Nature of the experiment: Apparent binding affinity to secretin receptor in guinea pig acinar cells assessed as inhibition of secretin-induced cAMP accumulation measured as concentration required to occupy 50% of receptor. Type of experiment: cell-based. In short, it runs like this: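 Dispersed acinar cells from guinea pig pancreas. Apparent affinity for the secretin-preferring receptor was calculated from the fragment's ability to inhibit the cAMP increase caused by 10^-9 M secretin. Values are means (±1 SD) from three separate experiments.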
For orientation: cAMP levels reflect the balance of adenylyl cyclase and phosphodiesterase activity.

Experiment [5] can be described thus: Vasolrelaxant activity in guinea pig lung. To be noted: Cavia porcellus. The experiment is classed as functional.
The nature of experiment [6]: Vasolrelaxant activity in rat gastric fundus. The experiment is classed as functional, tissue-based. The following applies: Stomach.
Experiment [7] is filed under the species Cavia porcellus. Kind of experiment: Vasolrelaxant activity in guinea pig trachea. The experiment is classed as functional, tissue-based.
In experiment [8] the test system is Rattus norvegicus. Nature of the experiment: Induction of pancreatic secretory flow in iv dosed rat measured per 10 mins per gram wet weight of pancreas relative to secretin. Type of experiment: functional.

A word on the Emax: it is the size of the effect at its maximum, as opposed to the concentration needed.

The source made the active and inactive calls. No cut-off for these calls is given here.

For H-TFTSELSRLRNSARLQRLLQGLV-NH2, the Activity was 8 ×10⁻⁷ M in the experiment filed under Cavia porcellus [1] and 1.9 ×10⁻⁷ M in the experiment filed under Cavia porcellus [4]. Also, the result in the experiment filed under Rattus norvegicus [2] was inactive. For the same molecule, the result with Rattus norvegicus [3] was Active.

Turning to H-TFTSELSRLRKSARLQRLLQGLV-NH2, the Activity came to 10 ×10⁻⁷ M in the experiment listed under Cavia porcellus [1], 12.9 µL with Rattus norvegicus [3] and 12 ×10⁻⁷ M in the experiment listed under Cavia porcellus [4]. For the same molecule, the result in the experiment filed under Rattus norvegicus [2] was inactive. Moreover, the outcome (in experiment [5]; in experiment [6]; in the experiment filed under Cavia porcellus [7]) was Active. Also, the Emax in the experiment with Rattus norvegicus [8] came to 20%.

For the molecule `CC[C@H](C)[C@H](NC(=O)[C@H](CO)NC(=O)[C@H](CC(N)=O)NC(=O)[C@H](CC(C)C)NC(=O)[C@H](Cc1ccc(O)cc1)NC(=O)[C@H](CCCCN)NC(=O)[C@H](CCCCN)NC(=O)[C@@H](NC(=O)[C@H](C)NC(=O)[C@H](CCSC)NC(=O)[C@H](CCC(N)=O)NC(=O)[C@H](CCCCN)NC(=O)[C@H](CCCN=C(N)N)NC(=O)[C@H](CC(C)C)NC(=O)[C@H](CCCN=C(N)N)NC(=O)[C@@H](NC(=O)[C@H](Cc1ccc(O)cc1)NC(=O)[C@H](CC(N)=O)NC(=O)[C@H](CC(=O)O)NC(=O)[C@@H](NC(=O)[C@H](Cc1ccccc1)NC(=O)[C@@H](NC(=O)[C@H](C)NC(=O)[C@H](CC(=O)O)NC(=O)[C@H](CO)NC(=O)[C@@H](N)Cc1c[nH]cn1)C(C)C)[C@@H](C)O)[C@@H](C)O)C(C)C)C(=O)N[C@@H](CC(C)C)C(=O)N[C@@H](CC(N)=O)C(N)=O`, the result (in experiment [5]; in experiment [6]; in the experiment listed under Cavia porcellus [7]) was Active.

With H-TFTSELSRLRDSARLQRLLQGLV-NH2, the Activity is 46 ×10⁻⁷ M in the experiment listed under Cavia porcellus [1] and 2.3 ×10⁻⁷ M in the experiment listed under Cavia porcellus [4]. Further, the outcome (in experiment [5]; in experiment [6]; in the experiment listed under Cavia porcellus [7]) was Active.

Turning to SECRETIN, the outcome with Rattus norvegicus [3] was Active.
